Among the data in PubChem BioAssay AID623919 (The Scripps Research Institute Molecular Screening Center, 2012) are fold reduction of recombination values, retold here.

The test system of the assay is E. coli V66 Hfr conjugational recombination, colony counts. The experiment in a line: RecBCD-driven recombination inhibition in E. coli, late-stage follow-up, counter-screen for AddAB inhibitor project, V66 E. coli, colony formation, powder samples, 100 µM (AID 623919). To be noted: at 100 µM; stronger effect = higher value. The essentials:
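Assay system: E. coli V66 recipient with Hfr donor. Times: 1 h compound exposure plus 30 min mating. Detection: differential plating colony counts. Replicates: duplicates.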

The source made the active and inactive calls.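 The calls were made as follows: active = recombination in E. coli crosses cut more than 4-fold against the solvent-only control; inactive = cut of 4-fold or less.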

Take `CCn1cc(C(=O)O)c(=O)c2cnc(N3CCNCC3)nc21`: the fold reduction of recombination is 50. Consider `N#Cc1c(NC(=O)c2ccccc2)sc2c1CCC2`, for which the fold reduction of recombination was 1 (inactive). `O=C(NCc1cccnc1)c1ccc([N+](=O)[O-])o1`: the fold reduction of recombination is 18.5.

Take `CCn1cc(C(=O)O)c(=O)c2cnc(N3CCN(C(=S)Nc4ccccc4C)CC3)nc21`: the fold reduction of recombination was 1 (inactive). For the compound `CCn1cc(C(=O)O)c(=O)c2cnc(N3CCN(C(=O)Nc4ccccc4)CC3)nc21`, the fold reduction of recombination is 1 (inactive). With `CCn1cc(C(=O)O)c(=O)c2cnc(N3CCN(C(=S)Nc4ccccc4OC)CC3)nc21`, the fold reduction of recombination was 1.5 (inactive). Consider `CC(=O)Nc1ccc2nc(NC(=O)c3ccc([N+](=O)[O-])o3)sc2c1`, for which the fold reduction of recombination is 2 (inactive). Take `CC1CCc2c(sc(NC(=O)c3ccc([N+](=O)[O-])o3)c2N)C1` (stereo not drawn): the fold reduction of recombination is 2 (inactive). Take `Cc1cccnc1NC(=O)c1ccc([N+](=O)[O-])o1`: the fold reduction of recombination is 3 (inactive). `O=C(OCC(=O)c1cccs1)c1ccc([N+](=O)[O-])o1`: the fold reduction of recombination is 2.1 (inactive). In the case of `CCn1cc(C(=O)O)c(=O)c2cnc(N3CCN(C(=S)NC(=O)c4ccccc4Cl)CC3)nc21`, the fold reduction of recombination is 2 (inactive).

For the compound `N#Cc1c(NC(=O)c2cccc(F)c2)sc2c1CCCC2`, the fold reduction of recombination was 1 (inactive). For `CCn1cc(C(=O)O)c(=O)c2cnc(N3CCN(C(=S)Nc4ccc(F)cc4)CC3)nc21`, the fold reduction of recombination was 1 (inactive). The value for `O=C(Nc1ncccn1)c1ccc([N+](=O)[O-])o1` was 20; that for `Cc1sc(NC(=O)c2ccc(Br)o2)c(C#N)c1C` was 1.5 (inactive); that for `CCn1cc(C(=O)O)c(=O)c2cnc(N3CCN(C(=S)Nc4ccccc4)CC3)nc21` was 1 (inactive). The result for `CCn1cc(C(=O)O)c(=O)c2cnc(N3CCN(C(=S)Nc4ccccc4Cl)CC3)nc21` reads 1 (inactive); that for `C=CCNC(=S)N1CCN(c2ncc3c(=O)c(C(=O)O)cn(CC)c3n2)CC1`, 1.5 (inactive). The result for `C=CCn1c(Sc2ncc([N+](=O)[O-])s2)n[nH]c1=O` reads 900. In the case of `Nc1c(NC(=O)c2ccc([N+](=O)[O-])o2)sc2c1CCCC2`, the fold reduction of recombination was 1 (inactive).

Consider `Cc1ccc2nc(/C(C#N)=C\c3ccc([N+](=O)[O-])o3)[nH]c2c1`, for which the fold reduction of recombination is 3 (inactive). As to `CCn1cc(C(=O)O)c(=O)c2cnc(N3CCN(C(=S)Nc4ccccc4F)CC3)nc21`, the fold reduction of recombination was 2 (inactive). The result for `CCn1cc(C(=O)O)c(=O)c2cnc(N3CCN(C(=S)NC4CC5CCC4C5)CC3)nc21` (stereo not drawn) reads 1 (inactive); that for `N#Cc1c(NC(=O)c2cnccn2)sc2c1CCCC2`, 1 (inactive).

For the compound `NC(=O)c1ccsc1NC(=O)COC(=O)c1ccc([N+](=O)[O-])o1`, the fold reduction of recombination was 1.6 (inactive). Turning to `Cc1ccc(C(=O)Nc2sc3c(c2C#N)CCC3)o1`, the fold reduction of recombination is 2 (inactive). As to `CCn1cc(C(=O)O)c(=O)c2cnc(N3CCN(C(=S)NC(C)c4ccccc4)CC3)nc21` (stereo not drawn), the fold reduction of recombination was 1.5 (inactive). The result for `CC1CCc2c(sc(NC(=O)c3ccc([N+](=O)[O-])o3)c2C#N)C1` (stereo not drawn) reads 2 (inactive); that for `O=C(Nc1ccc(N2CCOCC2)cc1)c1ccc([N+](=O)[O-])o1`, 2 (inactive); that for `CCn1cc(C(=O)O)c(=O)c2cnc(N3CCN(C(=S)NC(=O)c4cccc(C)c4)CC3)nc21`, 1 (inactive). In the case of `N#Cc1c(NC(=O)c2ccc([N+](=O)[O-])o2)sc2c1CCCC2`, the fold reduction of recombination was 1 (inactive). `N#Cc1c(NC(=O)C2CC=CCC2C(=O)O)sc2c1CCC2` (stereo not drawn): the fold reduction of recombination was 1 (inactive). Consider `CCn1cc(C(=O)O)c(=O)c2cnc(N3CCN(C(=S)Nc4ccc5c(c4)OCCO5)CC3)nc21`, for which the fold reduction of recombination was 1 (inactive).

As for `O=C(Nc1cccc(NC(=O)c2ccccc2Cl)c1)c1ccc([N+](=O)[O-])o1`, the fold reduction of recombination is 2 (inactive). The value for `Cc1ccc(C(=O)Nc2sc3c(c2C#N)CCCCC3)o1` was 3 (inactive); that for `CCn1cc(C(=O)O)c(=O)c2cnc(N3CCN(C(=S)NC(=O)c4ccco4)CC3)nc21` was 1 (inactive). In the case of `CCn1cc(C(=O)O)c(=O)c2cnc(N3CCN(C(=S)NC)CC3)nc21`, the fold reduction of recombination is 1 (inactive). The result for `CCn1cc(C(=O)O)c(=O)c2cnc(N3CCN(C(=S)Nc4ccc(Cl)cc4)CC3)nc21` reads 1 (inactive); that for `N#Cc1c(NC(=O)c2ccc([N+](=O)[O-])o2)sc2c1CCC2`, 3 (inactive); that for `N#Cc1c(NC(=O)c2ccccc2C(=O)O)sc2c1CCCC2`, 1 (inactive).

Regarding `CC1(C)Cc2c(sc(NC(=O)c3ccco3)c2C#N)CO1`, the fold reduction of recombination was 2 (inactive). The value for `CCn1cc(C(=O)O)c(=O)c2cnc(N3CCN(C(=S)NCc4ccccc4)CC3)nc21` was 1 (inactive); that for `N#Cc1c(NC(=O)c2ccc(-c3ccccc3[N+](=O)[O-])o2)sc2c1CCCC2` was 1 (inactive); that for `CCn1cc(C(=O)O)c(=O)c2cnc(N3CCN(C(=S)Nc4cccc(C(F)(F)F)c4)CC3)nc21` was 6. Take `CCn1cc(C(=O)O)c(=O)c2cnc(N3CCN(C(=S)NC(=O)c4cccnc4)CC3)nc21`: the fold reduction of recombination was 1 (inactive).

For the compound `CCn1cc(C(=O)O)c(=O)c2cnc(N3CCN(C(=S)Nc4ccc5c(c4)OCO5)CC3)nc21`, the fold reduction of recombination is 1 (inactive). For `N#Cc1c(NC(=O)c2ccco2)sc2c1CCC2`, the fold reduction of recombination is 1 (inactive).

Consider `CCn1cc(C(=O)O)c(=O)c2cc(F)c(N3CCN(C(=S)Nc4cccc(C(F)(F)F)c4)CC3)cc21`, for which the fold reduction of recombination was 350.
